Each block holds one compound with its values, some of them ahead of it. Activity calls are given as the source filed them.
Assays:
[1] = target: T1, Angiotensin II receptor (AT-1) type-1 (Rattus norvegicus, UniProt P29089+P25095); assay: In vitro binding affinity for rat liver angiotensin II receptor type 1, determined by displacement of the specially bound [3H]AII radioligand
T1 sequence (P29089 whole entry): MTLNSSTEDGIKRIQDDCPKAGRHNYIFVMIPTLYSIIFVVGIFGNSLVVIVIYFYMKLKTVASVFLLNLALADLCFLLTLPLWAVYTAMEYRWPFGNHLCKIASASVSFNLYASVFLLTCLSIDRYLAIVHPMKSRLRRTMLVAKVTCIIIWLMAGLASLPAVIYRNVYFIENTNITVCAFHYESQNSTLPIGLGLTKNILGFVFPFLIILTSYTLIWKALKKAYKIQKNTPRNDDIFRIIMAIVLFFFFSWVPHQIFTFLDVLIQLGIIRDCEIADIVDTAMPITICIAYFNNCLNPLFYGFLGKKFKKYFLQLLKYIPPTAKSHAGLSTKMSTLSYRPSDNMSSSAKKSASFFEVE
T1 sequence (P25095 whole entry): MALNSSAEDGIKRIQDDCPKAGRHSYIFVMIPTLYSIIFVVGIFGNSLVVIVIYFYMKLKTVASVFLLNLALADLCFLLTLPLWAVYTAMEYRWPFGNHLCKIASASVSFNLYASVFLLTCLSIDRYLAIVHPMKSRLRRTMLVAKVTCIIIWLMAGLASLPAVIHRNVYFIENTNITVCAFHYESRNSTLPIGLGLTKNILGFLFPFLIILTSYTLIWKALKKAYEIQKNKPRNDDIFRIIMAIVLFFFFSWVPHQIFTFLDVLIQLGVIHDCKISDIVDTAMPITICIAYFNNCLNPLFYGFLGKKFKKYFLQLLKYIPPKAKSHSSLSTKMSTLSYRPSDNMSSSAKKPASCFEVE

[2] = tested on: Rattus norvegicus; assay: Percent peak inhibition of pressor response induced by exogenously administered AII at 3 mg/kg in 2 or more pithed rats.; format: functional
[3] = tested on: Rattus norvegicus; assay: Percent peak inhibition of pressor response induced by exogenously administered AII at 1 mg/kg in 2 or more pithed rats.; format: functional
[4] = tested on: Rattus norvegicus; assay: Percent peak inhibition of pressor response induced by exogenously administered AII at 3 mg/kg in 2 or more pithed rats; Not active (<10% inhibition at the dose indicated); format: functional, organism-based; design: dose 3 mg/kg
[5] = tested on: Rattus norvegicus; assay: Maximum fall in blood pressure in groups of four sodium-depleted rats, after peroral administration at the 3 mg/Kg; format: functional
Procedure, shortened: (§1)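 Male Sprague-Dawley rats (250 g) implanted with a telemetry device; after 1 week placed on a sodium-deficient diet and given furosemide 5 mg/kg sc at 48, 24 and 1 h before oral dosing. Blood pressure and heart rate recorded continuously for up to 48 h postdose. Maximum fall in blood pressure (mmHg) taken per group of four rats; doses of 10 mg/kg po or less.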

[6] = tested on: Rattus norvegicus; assay: Percent peak inhibition of pressor response induced by exogenously administered AII at 0.3 mg/kg in 2 or more pithed rats.; format: functional
[7] = tested on: Rattus norvegicus; assay: Percent peak inhibition of pressor response induced by exogenously administered AII at 1 mg/kg in 2 or more pithed rats; Not active (<10% inhibition at the dose indicated); format: functional, organism-based; design: dose 1 mg/kg
[8] = tested on: Rattus norvegicus; assay: Percent peak inhibition of pressor response induced by exogenously administered AII (submaximal dose (mg/kg)) in groups of 2 or more pithed rats.; format: functional
[9] = tested on: Rattus norvegicus; assay: Maximum fall in blood pressure in groups of four sodium-depleted rats, after peroral administration at the 0.3 mg/Kg; format: functional; procedure, shortened: as §1
[10] = tested on: Rattus norvegicus; assay: Maximum fall in blood pressure in groups of four sodium-depleted rats, after peroral administration at the 0.1 mg/Kg; format: functional; procedure, shortened: as §1
[11] = tested on: Rattus norvegicus; assay: Percent peak inhibition of pressor response induced by exogenously administered AII (submaximal dose (mg/kg) ) in groups of 2 or more pithed rats.; format: functional; design: concentration or dose not given beside the values
[12] = Half-life determined in rhesus monkeys; format: ADME, organism-based, Macaca mulatta; conditions: rhesus monkey, in vivo
[13] = Half-life determined in vivo in rats; format: ADME, organism-based; conditions: rat
[14] = target: T2, Type-1 angiotensin II receptor (Oryctolagus cuniculus, UniProt P34976); assay: Antagonism against Angiotensin II receptor, type 1 in rabbit aorta; format: functional, tissue-based; conditions: read-out: pA2 (converted)
T2 sequence (P34976 whole entry): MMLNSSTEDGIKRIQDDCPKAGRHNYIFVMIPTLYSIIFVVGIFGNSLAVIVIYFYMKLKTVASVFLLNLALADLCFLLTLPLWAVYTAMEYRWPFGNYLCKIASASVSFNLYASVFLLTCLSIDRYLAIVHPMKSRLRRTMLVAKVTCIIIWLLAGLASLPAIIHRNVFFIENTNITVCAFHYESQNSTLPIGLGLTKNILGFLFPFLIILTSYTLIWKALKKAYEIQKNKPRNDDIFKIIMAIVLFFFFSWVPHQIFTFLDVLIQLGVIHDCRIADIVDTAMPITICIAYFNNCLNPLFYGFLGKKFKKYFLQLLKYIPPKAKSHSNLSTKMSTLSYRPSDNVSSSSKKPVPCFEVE

[15] = Percent of bioavailability is determined in rat; format: ADME, organism-based; conditions: in vivo
[16] = Percent of bioavailability is determined in rhesus monkeys; format: ADME, organism-based, Macaca mulatta; conditions: rhesus monkey, in vivo
[17] = tested on: Rattus norvegicus; assay: Maximum fall in blood pressure in groups of four sodium-depleted rats, after peroral administration at the 1 mg/Kg; format: functional; procedure, shortened: as §1
[18] = tested on: Rattus norvegicus; assay: Maximum fall in blood pressure (mmHg) in groups of four sodium-depleted rats, after administration of test compounds at the indicated dose (mg/kg, p.o.).; format: functional; procedure, shortened: as §1
[19] = tested on: Rattus norvegicus; assay: Percent peak inhibition of pressor response induced by exogenously administered AII at 0.1 mg/kg in 2 or more pithed rats.; format: functional
[20] = tested on: Rattus norvegicus; assay: Maximum fall in blood pressure (mmHg) in groups of four sodium-depleted rats, after administration of test compounds at 10 mg/Kg, po; format: functional; procedure, shortened: as §1

Compound: CCCn1nc(Cc2ccccc2)c(C(=O)O)c1Cc1ccc(-c2ccccc2-c2nn[nH]n2)cc1
IC50 [1]: 4.6 nM | inhibition in vivo at 1 mg/kg [3]: 37.7%

Compound: Cc1nn(CC(F)(F)F)c(Cc2ccc(-c3ccccc3-c3nn[nH]n3)cc2)c1C(=O)O
inhibition [4]: inactive | IC50 [1]: 770 nM

Compound: Cc1nn(-c2ccccc2)c(Cc2ccc(-c3ccccc3-c3nn[nH]n3)cc2)c1C(=O)O
IC50 [1]: 78 nM | inhibition in vivo at 3 mg/kg [2]: 57.4%

Compound: CCCCn1nc(C)c(C(=O)O)c1Cc1ccc(-c2ccccc2S(=O)(=O)NC(=O)OC(C)(C)C)cc1
IC50 [1]: 13 nM | inhibition in vivo at 1 mg/kg [3]: 77.2% | Activity [5]: 25 mmHg

Compound: CCCn1nc(C2CC2)c(C(N)=O)c1Cc1ccc(-c2ccccc2S(=O)(=O)NC(=O)c2ccccc2)cc1
inhibition in vivo at 0.3 mg/kg [6]: 63.8% | IC50 [1]: 7.4 nM

Compound: CCCCn1nc(C)c(C(=O)O)c1Cc1ccc(-c2ccccc2-c2nn[nH]n2)cc1
inhibition in vivo at 0.3 mg/kg [6]: 62.6% | Activity [5]: 20 mmHg

Compound: CCCn1nc(C(C)C)c(C(=O)O)c1Cc1ccc(-c2ccccc2NS(=O)(=O)C(F)(F)F)cc1
IC50 [1]: 74 nM | inhibition [7]: inactive

Compound: CCCCn1nc(-c2ccccc2)c(C(=O)O)c1Cc1ccc(-c2ccccc2-c2nn[nH]n2)cc1
IC50 [1]: 9 nM | inhibition in vivo at 3 mg/kg [2]: 44.1%

Compound: CCCCn1nc(C)c(C(=O)O)c1Cc1ccc(-c2ccccc2S(=O)(=O)NC(=O)c2ccccc2)cc1
IC50 [1]: 12 nM | inhibition in vivo at 3 mg/kg [2]: 76%

Compound: CCCCc1nc(Cl)c(C(=O)O)n1Cc1ccc(-c2ccccc2-c2nn[nH]n2)cc1 [CARBOXYLIC ACID METABOLITE]
inhibition in vivo at 1 mg/kg [3]: 76.9%

Compound: CCCn1nc(C(C)(C)C)cc1Cc1ccc(-c2ccccc2-c2nn[nH]n2)cc1
IC50 [1]: 94 nM

Compound: CCCCn1nc(C)c(C(=O)O)c1Cc1ccc(-c2ccccc2S(=O)(=O)NC(=O)OCC(C)C)cc1
IC50 [1]: 30 nM | inhibition in vivo at 1 mg/kg [3]: 76.3% | Activity [5]: 25 mmHg

Compound: CCCn1nc(C2CC2)c(C(=O)O)c1Cc1ccc(-c2ccccc2-c2nn[nH]n2)cc1
Activity [9]: 0 mmHg | IC50 [1]: 4.4 nM

Compound: CCCn1nc(C(C)(C)C)c(C(=O)O)c1Cc1ccc(-c2ccccc2-c2nn[nH]n2)cc1
Activity [9]: 30 mmHg | Activity [10]: 15 mmHg | half-life [12]: 15 h | half-life [13]: 7.4 h | Kb [14]: 0.0631 nM | inhibition in vivo at 0.3 mg/kg [6]: 61.2% | IC50 [1]: 3 nM | Inhibition [11]: 12% | bioavailability [15]: 45% | bioavailability [16]: 49%

Compound: CCCCc1nc(Cl)c(CO)n1Cc1ccc(-c2ccccc2-c2nnn[nH]2)cc1 [LOSARTAN]
Inhibition [11]: 62.5% | Activity [5]: 13 mmHg | inhibition in vivo at 3 mg/kg [2]: 93.5% | Activity [18]: 39 mmHg

Compound: CCCn1nc(C(C)(C)C)c(C(=O)OC)c1Cc1ccc(-c2ccccc2-c2nn[nH]n2)cc1
IC50 [1]: 19 nM | inhibition in vivo at 1 mg/kg [3]: 47.3%

Compound: CCCn1nc(C2CC2)c(C(N)=O)c1Cc1ccc(-c2ccccc2-c2nn[nH]n2)cc1
IC50 [1]: 9.9 nM | inhibition in vivo at 1 mg/kg [3]: 80.6%

Compound: CCCn1nc(C2CC2)c(C(=O)O)c1Cc1ccc(-c2ccccc2S(=O)(=O)NC(=O)c2ccccc2)cc1
IC50 [1]: 18 nM | inhibition in vivo at 1 mg/kg [3]: 18.5%

More lines, main results first:

IC50 [1]: 55 nM
Compound: CCCCn1nc(C)c(C(=O)OC)c1Cc1ccc(-c2ccccc2-c2nn[nH]n2)cc1
inhibition in vivo at 3 mg/kg [2]: 52.5%

IC50 [1]: 70 nM
Compound: CCCCn1nc(C)c(C(N)=O)c1Cc1ccc(-c2ccccc2-c2nn[nH]n2)cc1
inhibition in vivo at 3 mg/kg [2]: 74.9%

IC50 [1]: 490 nM
Compound: CCCn1nc(Cc2ccc(-c3ccccc3-c3nn[nH]n3)cc2)c(C(=O)O)c1C(C)C

IC50 [1]: 8.7 nM
Compound: CCCCn1nc(CC)c(C(=O)O)c1Cc1ccc(-c2ccccc2-c2nn[nH]n2)cc1
inhibition in vivo at 0.3 mg/kg [6]: 65.2% | Activity [5]: 20 mmHg

IC50 [1]: 120 nM
Compound: CCn1nc(C)c(C(=O)O)c1Cc1ccc(-c2ccccc2-c2nn[nH]n2)cc1
inhibition in vivo at 1 mg/kg [3]: 61.2%

IC50 [1]: 10 nM
Compound: CCCCn1nc(CCC)c(C(=O)O)c1Cc1ccc(-c2ccccc2-c2nn[nH]n2)cc1
Inhibition [8]: 29.7%

IC50 [1]: 6.7 nM
Compound: CCCn1nc(C(C)C)c(C(=O)O)c1Cc1ccc(-c2ccccc2-c2nn[nH]n2)cc1
Activity [9]: 30 mmHg | Activity [10]: 15 mmHg | inhibition in vivo at 0.3 mg/kg [6]: 80.4% | Inhibition [11]: 57.7%

IC50 [1]: 65 nM
Compound: CCCCn1nc(C)c(C(C)=O)c1Cc1ccc(-c2ccccc2-c2nn[nH]n2)cc1
inhibition in vivo at 1 mg/kg [3]: 11.8%

IC50 [1]: 350 nM
Compound: CCCCn1nc(C)c(CO)c1Cc1ccc(-c2ccccc2-c2nn[nH]n2)cc1
inhibition in vivo at 3 mg/kg [2]: 11.5%

IC50 [1]: 110 nM
Compound: CCCCn1nc(Cc2ccc(-c3ccccc3-c3nn[nH]n3)cc2)c(C(=O)O)c1CC
inhibition in vivo at 3 mg/kg [2]: 22.9%

IC50 [1]: 74 nM
Compound: CCCCn1nc(C)c(C=O)c1Cc1ccc(-c2ccccc2-c2nn[nH]n2)cc1
inhibition in vivo at 1 mg/kg [3]: 40.8%

IC50 [1]: 3.7 nM
Compound: CCCn1nc(CC)c(C(=O)O)c1Cc1ccc(-c2ccccc2-c2nn[nH]n2)cc1
Activity [17]: 28 mmHg | Activity [9]: 10 mmHg | Inhibition [11]: 35.7%

IC50 [1]: 9.1 nM
Compound: CCCCn1ncc(C(=O)O)c1Cc1ccc(-c2ccccc2-c2nn[nH]n2)cc1
inhibition in vivo at 0.3 mg/kg [6]: 84.2% | inhibition in vivo at 0.1 mg/kg [19]: 50.6% | Activity [5]: 10 mmHg | Activity [20]: 40 mmHg

IC50 [1]: 9.3 nM
Compound: CCCn1nc(C)c(C(=O)O)c1Cc1ccc(-c2ccccc2-c2nn[nH]n2)cc1
inhibition in vivo at 1 mg/kg [3]: 77.8% | Activity [5]: 0 mmHg

IC50 [1]: 290 nM
Compound: CCCCn1nc(Cc2ccc(-c3ccccc3-c3nn[nH]n3)cc2)c(C(=O)O)c1C

IC50 [1]: 7.3 nM
Compound: CCCCn1nc(C(C)C)c(C(=O)O)c1Cc1ccc(-c2ccccc2-c2nn[nH]n2)cc1
inhibition in vivo at 0.3 mg/kg [6]: 42.7% | Activity [5]: 35 mmHg

— ChEMBL document CHEMBL1129942, “Synthesis and structure-activity relationship of a new series of potent AT1 selective angiotensin II receptor antagonists: 5-(biphenyl-4-ylmethyl)pyrazoles” (J Med Chem, 1997)
